pEC50, pIC50: −log10 of the molar value.
Tests used:
[1] = Growth inhibitory activity on MDA-435/LCC6-MDRI ([…]) human breast cancer cells; format: functional, cell-based; details: Cancer cell lines
Procedure, shortened: (§1)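 Cells exposed 24 h after plating to test agents at several concentrations for 5 days. Crystal violet (0.5% in 25% methanol) fix/stain, dye extracted in 0.1 M sodium citrate/25% methanol, absorbance at 540 nm as percent of untreated controls.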

Breast cancer cell line [2] = experiment: Potency relative to progesterone in reducing the difference in reversal of DOX accumulation between MDA-435/LCC6 and MDA-435/LCC6-MDRI cells; format: functional, Homo sapiens
Procedure, shortened: (§2)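 They were then given test compound at five concentrations plus DOX (4 μM) or [³H] VBL (5 nM) for 3 h, in triplicate, and washed with ice-cold 0.15 M NaCl. DOX was extracted in 20% TCA and read by fluorescence (ex 500/em 580 nm); VBL was counted by scintillation. Values were corrected for cell number. EC50 is the concentration halving the accumulation difference between the two lines, interpolated from dose-response curves. […] Mean ± SE, ≥3 experiments.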

[3] = Effect on reversal of DOX accumulation in MDA-435/LCC6 (Pgp-negative) cells.; format: functional; details: Homo sapiens
Procedure, shortened: (§3)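 Test compound at five concentrations was added with DOX (4 μM) or [³H] VBL (5 nM) for 3 h, in triplicate. Cells were washed in ice-cold 0.15 M NaCl. DOX was measured fluorometrically after TCA extraction and VBL by scintillation, both normalized to cell number. Pgp-specific EC50 values were corrected for these effects.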

Breast cancer cell line [4] = experiment: Potency relative to progesterone in reducing the difference in reversing of [3H]VBL accumulation between MDA-435/LCC6 and MDA-435/LCC6-MDRI cells; format: functional, Homo sapiens; procedure, shortened: as §2
[5] = Growth inhibitory activity on MDA-435/LCC6 ([…]) human breast cancer cells; format: functional, cell-based; details: Cancer cell lines; procedure, shortened: as §1
Breast cancer cell line [6] = experiment: Concentration that reduces difference in reversal of [3H]VBL accumulation between MDA-435/LCC6 and MDA-435/LCC6-MDRI cells by 50%; format: functional, cell-based; details: Homo sapiens
Procedure, shortened: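 They were then given test compound at five concentrations plus DOX (4 μM) or [³H] VBL (5 nM) for 3 h, in triplicate, and washed with ice-cold 0.15 M NaCl. Values were corrected for cell number. EC50 is the concentration halving the accumulation difference between the two lines, interpolated from dose-response curves. Mean ± SE, ≥3 experiments.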

[7] = Potency relative to progesterone in reversing of DOX accumulation in MDA-435/LCC6 (Pgp-negative) cells.; format: functional, Homo sapiens; procedure, shortened: as §3
[8] = Potency relative to progesterone in reversing of [3H]- VBL accumulation in MDA-435/LCC6 (Pgp-negative) cells.; format: functional, Homo sapiens; procedure, shortened: as §3
Breast cancer cell line [9] = experiment: Concentration that reduces the difference in reversal of DOX accumulation between MDA-435/LCC6 and MDA-435/LCC6-MDRI cells by 50%.; format: functional, cell-based; details: Homo sapiens; procedure, shortened: as §2
[10] = Effect on reversal of [3H]- VBL accumulation in MDA-435/LCC6 (Pgp-negative) cells.; format: functional; details: Homo sapiens; procedure, shortened: as §3
Breast cancer cell line [11] = experiment: Ratio of effect of compound on DOX accumulation (antiPgp activity) to its intrinsic cellular toxicity; format: functional, Homo sapiens
Procedure, shortened: (§4)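 Ratio IC50/EC50 of crystal violet cytotoxicity (5-day exposure) IC50 to the EC50 for DOX or [³H] VBL accumulation (3 h, 4 μM DOX or 5 nM VBL) in MDA435/LCC6 and MDA435/LCC6^MDR1 cells. Where no IC50 was reached, the highest non-toxic concentration tested, limited by solubility, was used.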

Breast cancer cell line [12] = experiment: Ratio of effect of compound on VBL accumulation (antiPgp activity) to its intrinsic cellular toxicity; format: functional, Homo sapiens; procedure, shortened: as §4
[13] = Growth inhibitory activity on MDA-435/LCC6 ([…]) human breast cancer cells.; format: functional, cell-based; details: Cancer cell lines
Procedure, shortened: (§5)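 MDA435/LCC6 (Pgp-negative) and MDA435/LCC6^MDR1 (Pgp-positive) cells were plated 24 h, then exposed 5 days to test agents at a range of concentrations in growth medium. Cells were fixed and stained with 0.5% crystal violet in 25% methanol, and dye was eluted in 0.1 M sodium citrate/25% methanol and read at 540 nm. […] Mean ± SE, ≥3 experiments.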

[14] = Growth inhibitory activity on MDA-435/LCC6-MDRI ([…]) human breast cancer cells.; format: functional, cell-based; details: Cancer cell lines; procedure, shortened: as §5
Breast cancer cell line [15] = experiment: Concentration that reduces the difference in reversal of DOX accumulation between MDA-435/LCC6 and MDA-435/LCC6-MDRI cells by 50%; format: functional, cell-based; details: Homo sapiens
Procedure, shortened: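 Ice-cold NaCl wash, overnight 20% TCA extraction at 4 °C in dark, fluorescence ex 500/em 580 nm against DOX standard curve, normalized to cell number.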

Breast cancer cell line [16] = experiment: Ratio of effect of compound on DOX accumulation (antiPgp activity) to its intrinsic cellular toxicity;; format: functional, Homo sapiens; procedure, shortened: as §4
Breast cancer cell line [17] = experiment: To estimate the extent of resistance conferred by Pgp, the ratio of IC50 in MDA-435/LCC6-MDR1 and MDA-435/LCC6 cells (relative resistance of Pgp-positive cells) was used; format: functional, Homo sapiens
Procedure, shortened: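 Retrovirally MDR1-transduced MDA435/LCC6^MDR1 and parental MDA435/LCC6 cells, 24 h after plating, exposed 5 days to graded agent concentrations. Fixed/stained with 0.5% crystal violet in 25% methanol, dye extracted in 0.1 M sodium citrate/25% methanol, A540. IC50 = concentration halving cell density versus untreated, interpolated.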

Breast cancer cell line [18] = experiment: Ratio of effect of compound on VBL accumulation (antiPgp activity) to its intrinsic cellular toxicity;; format: functional, Homo sapiens
[19] = target: ATP-dependent translocase ABCB1 (Homo sapiens, UniProt P08183); experiment: TP_TRANSPORTER: reversal of Vinblastine accumulation (Vinblastine: 0.005 uM) in MDA435/LCC6 MDR1 cells; format: functional, cell-based, MDA-MB-435/LCC6 MDR1
Procedure, shortened: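 VBL (5 nM) with test compound at five concentrations, in triplicate. Cells were rinsed with ice-cold 0.15 M NaCl and PBS, dried, trypsinized, and counted by scintillation; accumulation was corrected for cell number.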

[20] = Potency relative to progesterone in reversing of DOX accumulation in MDA-435/LCC6 (Pgp-negative)cells; Not determined; format: functional, Homo sapiens

Chain of ATP-dependent translocase ABCB1 (P08183 whole entry): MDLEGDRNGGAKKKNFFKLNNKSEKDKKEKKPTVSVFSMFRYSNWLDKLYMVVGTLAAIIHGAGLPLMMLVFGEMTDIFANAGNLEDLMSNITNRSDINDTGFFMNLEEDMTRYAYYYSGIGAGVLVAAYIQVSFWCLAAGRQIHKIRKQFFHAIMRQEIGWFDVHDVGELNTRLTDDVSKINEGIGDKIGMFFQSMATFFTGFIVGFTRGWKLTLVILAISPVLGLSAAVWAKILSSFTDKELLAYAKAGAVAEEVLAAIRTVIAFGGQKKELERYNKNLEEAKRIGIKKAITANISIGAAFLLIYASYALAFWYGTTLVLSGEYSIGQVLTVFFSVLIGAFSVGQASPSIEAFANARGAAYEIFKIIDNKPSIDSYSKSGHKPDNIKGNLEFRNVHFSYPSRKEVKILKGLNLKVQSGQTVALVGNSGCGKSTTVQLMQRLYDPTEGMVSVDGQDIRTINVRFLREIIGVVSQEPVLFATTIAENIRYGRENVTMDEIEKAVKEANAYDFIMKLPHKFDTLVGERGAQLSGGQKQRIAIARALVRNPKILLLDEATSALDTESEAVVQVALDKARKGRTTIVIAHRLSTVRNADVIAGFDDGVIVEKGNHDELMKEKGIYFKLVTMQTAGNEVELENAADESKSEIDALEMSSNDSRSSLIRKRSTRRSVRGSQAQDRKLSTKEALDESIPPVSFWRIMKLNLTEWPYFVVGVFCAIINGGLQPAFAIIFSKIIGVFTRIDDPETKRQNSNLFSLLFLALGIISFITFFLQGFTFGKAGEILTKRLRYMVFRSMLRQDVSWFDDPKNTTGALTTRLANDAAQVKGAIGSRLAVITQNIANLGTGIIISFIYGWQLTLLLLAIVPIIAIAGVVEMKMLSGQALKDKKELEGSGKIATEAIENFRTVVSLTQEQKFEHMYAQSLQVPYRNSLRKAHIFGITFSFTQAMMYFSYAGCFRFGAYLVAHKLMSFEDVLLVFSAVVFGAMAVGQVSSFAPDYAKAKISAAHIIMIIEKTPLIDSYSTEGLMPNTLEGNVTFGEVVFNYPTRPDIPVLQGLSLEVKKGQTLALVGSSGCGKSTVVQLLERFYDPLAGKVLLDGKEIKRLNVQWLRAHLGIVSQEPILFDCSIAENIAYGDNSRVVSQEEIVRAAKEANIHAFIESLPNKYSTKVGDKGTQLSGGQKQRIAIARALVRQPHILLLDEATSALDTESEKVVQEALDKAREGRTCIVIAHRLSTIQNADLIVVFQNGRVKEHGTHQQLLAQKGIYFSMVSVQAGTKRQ

| pEC50 (Breast cancer cell line [9]) | pEC50 [10] | pEC50 [19] | SMILES | pIC50 [1] | Relative potency (Breast cancer cell line [2]) | pEC50 [3] | Relative potency (Breast cancer cell line [4]) | pIC50 [5] | pEC50 (Breast cancer cell line [6]) | Relative potency [7] | Relative potency [8] | Ratio (Breast cancer cell line [11]) | Ratio (Breast cancer cell line [12]) | pIC50 [13] | pIC50 [14] | pEC50 (Breast cancer cell line [15]) | Ratio (Breast cancer cell line [16]) | Relative resistance (Breast cancer cell line [17]) | Ratio (Breast cancer cell line [18]) | Relative potency [20] |
| --- | --- | --- | --- | --- | --- | --- | --- | --- | --- | --- | --- | --- | --- | --- | --- | --- | --- | --- | --- | --- |
| 6.22 | 6.15 |  | CC(=O)[C@H]1CCC2C3C(CC[C@@]21C)[C@@]1(C)CCC(=O)C=C1C[C@H]3Sc1ccc(NC(=O)N[C@H](C)c2ccccc2)cc1 (stereo partly drawn) | < 4.70 | 37.2 | 6.05 | 24.5 | < 4.70 | 6.10 | 44.8 | 28.2 | >22.2 | >28.6 |  |  |  |  |  |  |  |
| 4.83 | 4.48 |  | CC(=O)[C@H]1CCC2C3C(CC[C@@]21C)[C@@]1(C)CCC(=O)C=C1C[C@H]3Sc1ccc(NC(=O)NS(=O)(=O)c2ccc(C)cc2)cc1 (stereo partly drawn) |  | 1.5 | 4.43 | 0.5 |  | 4.46 | 1.1 | 0.6 |  |  | 4.66 | 4.42 |  | 0.6 | 1.7 | 0.7 |  |
| 6.22 | 6.05 |  | CC(=O)C1CCC2C3C(CC[C@]12C)[C@@]1(C)CCC(=O)C=C1C[C@H]3Sc1ccc(NC(=O)NCCCl)cc1 (stereo partly drawn) |  | 40.5 | 6.15 | 22.5 |  | 6.10 | 60.2 | 23.5 |  |  | 5.49 | 5.14 |  | 3.2 | 2.2 | 3.6 |  |
|  |  | 6.15 | CC(=O)C1CC[C@H]2[C@@H]3[C@H](Sc4ccc(NC(=O)N[C@H](C)c5ccccc5)cc4)CC4=CC(=O)CC[C@]4(C)[C@H]3CC[C@]12C (stereo partly drawn) |  |  |  |  |  |  |  |  |  |  |  |  |  |  |  |  |  |

Second part, the molecule before the results:

| SMILES | pEC50 (Breast cancer cell line [9]) | pEC50 [10] | pEC50 [19] | pIC50 [1] | Relative potency (Breast cancer cell line [2]) | pEC50 [3] | Relative potency (Breast cancer cell line [4]) | pIC50 [5] | pEC50 (Breast cancer cell line [6]) | Relative potency [7] | Relative potency [8] | Ratio (Breast cancer cell line [11]) | Ratio (Breast cancer cell line [12]) | pIC50 [13] | pIC50 [14] | pEC50 (Breast cancer cell line [15]) | Ratio (Breast cancer cell line [16]) | Relative resistance (Breast cancer cell line [17]) | Ratio (Breast cancer cell line [18]) | Relative potency [20] |
| --- | --- | --- | --- | --- | --- | --- | --- | --- | --- | --- | --- | --- | --- | --- | --- | --- | --- | --- | --- | --- |
| COc1ccc(CCN(C)CCCC(C#N)(c2ccc(OC)c(OC)c2)C(C)C)cc1OC (stereo not drawn) | 5.62 |  |  |  |  | 5.39 |  |  | 5.92 |  |  |  |  | 4.18 | 4.20 |  |  |  |  |  |
| CC(=O)[C@H]1CC[C@H]2[C@@H]3CCC4=CC(=O)CC[C@]4(C)[C@H]3CC[C@]12C [PROGESTERONE] |  | 4.68 |  |  |  | 4.37 |  |  | 4.73 |  |  |  |  | 4.56 | 4.44 | 4.65 |  |  |  |  |
| C/C=C/C[C@@H](C)[C@@H](O)[C@H]1C(=O)N[C@@H](CC)C(=O)N(C)CC(=O)N(C)[C@@H](CC(C)C)C(=O)N[C@@H](C(C)C)C(=O)N(C)[C@@H](CC(C)C)C(=O)N[C@@H](C)C(=O)N[C@H](C)C(=O)N(C)[C@@H](CC(C)C)C(=O)N(C)[C@@H](CC(C)C)C(=O)N(C)[C@@H](C(C)C)C(=O)N1C [CYCLOSPORINE] | 6.30 |  |  |  |  |  |  |  |  |  |  |  |  |  |  |  |  |  |  |  |
| CCNC(=O)Nc1ccc(S[C@@H]2CC3=CC(=O)CC[C@]3(C)C3CC[C@]4(C)C(C(C)=O)CCC4C32)cc1 (stereo partly drawn) | 6.15 | 5.82 |  | < 4.70 | 31.3 | 6.00 | 14.2 | < 4.70 | 5.89 |  | 14 |  | >13.3 |  |  |  | >20 |  |  | 42.7 |

— ChEMBL document CHEMBL1135805 (J Med Chem, 2002)
